Inconclusive results are not listed.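 Rule for the calls, unless noted: active = viability increase at or above a cutoff of the median across tested compounds plus 3 SD (cut at about 8.5% in these data, passing the limit was not always enough); inconclusive = some gains above the cutoff, reason not given; inactive = the rest.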
How the values were obtained:
[1] = OD615 S. cerevisiae growth inhibition, permissive medium, pilot counter-assay, permissive growth control for S. cerevisiae lifespan shortening project (AID 705;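 active = growth inhibition above 25% in both replicates, a cutoff set 3 SD above the mean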); details: OD615, 24 h, at 10 µM, hits give high values
How it was run: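 Material: engineered DeaD yeast; compound dosing: one dose 10 µM, DMSO 0.25% final; measure: yeast growth inhibition indicated by reduced 24 h OD615; detection: OD615 turbidity read; incubation: cells pre-grown 4 h, then 24 h compound exposure, 30 °C humidified; medium: permissive synthetic complete medium with raffinose and galactose carbon sources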

[2] = Restrictive medium S. cerevisiae growth inhibition, OD615, pilot screen of yeast lifespan reduction project, restrictive growth control (AID 706;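 active = growth inhibition above a set limit, 3 SD over mean compound inhibition, in both replicates, cut at about 43% in these data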;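 note: modified DeaD lifespan yeast strain shifted to restrictive glucose medium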); details: OD615, 48 h, at 10 µM, hits give high values
How it was run: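 material = engineered S. cerevisiae DeaD strain | medium = glucose-based CSMM-D restrictive medium | times = 4 h pre-incubation, 48 h exposure at 30 °C | technique = OD615 absorbance reading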

[3] = viability gain of MRP-1-high H69AR cells under doxorubicin, pilot screen, MRP-1 activator project, CellTiter-Glo, duplicate (AID 807); details: H69AR viability with doxorubicin, CellTiter-Glo luminescence; at 10 µM; hits give high values;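 note: compound pretreatment 18-22 h then 72 h combined with doxorubicin; 0% = doxorubicin alone and 100% = vehicle without doxorubicin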
[4] = growth suppression of beta-catenin knockout HCT116, pilot screen, human colon tumor cells (AID 823;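 active = cell viability at or below a set limit in both duplicate runs, the limit being the all-compound median minus 4 SD, cut at about 23% in these data, passing the limit was not always enough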;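 note: 0% = wells killed by 20 µM Hyamine and 100% = untreated DMSO cell wells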); details: CellTiter-Glo, 60 h, at 10 µM, hits give low values
[5] = growth suppression of PTEN-deleted HCT116, pilot screen, cell-based, HCT116 clonal line, CellTiter-Glo (AID 824;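 active = viability at or below 27.92% in each of two runs, the all-compound median minus 4 SD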;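 note: 0% = 20 µM Hyamine control and 100% = vehicle cell control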); details: 60 h, at 10 µM, hits give low values
[6] = RAM signaling pathway blockade in yeast – S. cerevisiae, Pdr1DBD-CYC8 efflux-inhibited sensitized strain, primary screen (AID 1298;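 active = RAM network inhibition above 8.4% in each of two replicates, 3 SD over the compound average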;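 note: 0% = DMSO untreated cells without growth and 100% = 10 µM 1-NA-PP1 full growth; higher means more yeast growth rescued from 5-FOA killing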); details: S. cerevisiae cbk1-as DSE1-URA3 strain, 5-FOA growth OD615, 2 d; at 50 µM; hits give high values
[7] = inhibitors of the yeast RAM network, pilot screen, dse1pr::URA3 reporter, 5-FOA selection (AID 869;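 active = inhibition over a set limit, the all-compound mean plus 3 SD, in both replicate runs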;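 note: 0% = DMSO wells with no growth and 100% = 10 µM 1-NA-PP1 with full growth; RAM network block rescues cells from 5-FOA so hits raise OD615 growth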); details: S. cerevisiae dse1pr::URA3 5-FOA growth, OD615, 2 d; at 10 µM; hits give high values; strain carries analog-sensitive mutant Cbk1 kinase

Cn1c(Cn2c(=O)sc3ccccc32)nnc1SCc1ccccc1
inactive: growth inhibition [1] -3.71% | growth inhibition [2] -6.89% | viability increase [3] 0.76% | viability [4] 72.9% | viability [5] 71.2% | RAM network inhibition [6] 4.4%

Cc1cc(Nc2ccc(C)c(Br)c2)n2nc(C)nc2n1
inactive: growth inhibition [1] -12.9% | growth inhibition [2] 10.4% | viability increase [3] -5% | viability [4] 92.1% | viability [5] 92.8% | RAM network inhibition [6] 3.87%

COc1ccc(C)cc1NS(=O)(=O)c1cccc2nonc12
inactive: growth inhibition [1] -8.6% | growth inhibition [2] -10.6% | viability increase [3] -3.24% | viability [4] 95.8% | viability [5] 94.3% | RAM network inhibition [6] 4.42%

CN1C(=O)CSc2ccc(C(=O)O)cc21
inactive: growth inhibition [1] 0.925% | growth inhibition [2] -1.22% | viability increase [3] -0.35% | viability [4] 100% | viability [5] 100% | RAM network inhibition [6] -0.62%

COC(=O)c1ccc(Nc2ncnc3c2cnn3-c2cccc(C)c2)cc1
inactive: growth inhibition [1] -13% | growth inhibition [2] -25.2% | viability increase [3] -3.78% | viability [4] 109% | viability [5] 93.4% | RAM network inhibition [6] 10.5%

O=C1CCC(C(=O)NC2(C(=O)NC3CCCCC3)CCCCC2)N1 (stereo not given)
inactive: growth inhibition [1] -0.36% | growth inhibition [2] -2.28% | viability increase [3] 0.85% | viability [4] 99.6% | viability [5] 104% | RAM network inhibition [6] 1%

CCOc1ccc(-n2c(SCC(N)=O)nc3c([nH]c4ccccc43)c2=O)cc1
inactive: growth inhibition [1] -16.6% | growth inhibition [2] 2.87% | viability increase [3] -2.27% | viability [4] 62.5% | viability [5] 71.4% | RAM network inhibition [6] 11.2%

c1ccc(-c2nc(CSc3nnnn3-c3ccccc3)cs2)cc1
inactive: growth inhibition [1] -8.04% | growth inhibition [2] -0.095% | viability increase [3] -2.18% | viability [4] 99.5% | viability [5] 93.4% | RAM network inhibition [6] 7.98%

O=C(c1cccs1)N(C(=O)c1cccs1)c1ccccn1
inactive: growth inhibition [1] -5.4% | growth inhibition [2] -6.32% | viability increase [3] -1.11% | viability [4] 96.8% | viability [5] 102% | RAM network inhibition [6] 4.17%

CC(C)OCCCNS(=O)(=O)c1ccc2c(c1)oc(=O)n2C
inactive: growth inhibition [1] -13.3% | growth inhibition [2] -6.73% | viability increase [3] -1.3% | viability [4] 101% | viability [5] 97% | RAM network inhibition [6] 0.04%

CN1C(=O)c2cccc(NC(=O)CCc3ccccc3)c2C1=O
inactive: growth inhibition [1] -6.67% | growth inhibition [2] 1.67% | viability increase [3] 0.13% | viability [4] 99% | viability [5] 93% | RAM network inhibition [6] 1.84%

COc1ccc(-n2c(SCC(=O)Nc3nccs3)nc3c(c2=O)SCC3)cc1
inactive: growth inhibition [1] -1.01% | growth inhibition [2] -11.5% | viability increase [3] -3.87% | viability [4] 93.2% | viability [5] 84.6% | RAM network inhibition [6] 5.95%

Cc1cc(Nc2cccc(Cl)c2)n2ncnc2n1
inactive: growth inhibition [1] -2.62% | growth inhibition [2] 7.42% | viability increase [3] -2.08% | viability [4] 95.9% | viability [5] 98.7% | RAM network inhibition [6] 1.67%

CCN(CC)CCn1c(=S)[nH]c2ccccc2c1=O
inactive: growth inhibition [1] -8.59% | growth inhibition [2] 6.18% | viability increase [3] -1.56% | viability [4] 103% | viability [5] 98.1% | RAM network inhibition [6] 6.58%

COc1ccc(-c2nc(CS(=O)CC(=O)NCc3ccc(Cl)cc3)c(C)o2)cc1 (stereo not given)
inactive: growth inhibition [1] -11.9% | growth inhibition [2] 4.36% | viability increase [3] 0.16% | viability [4] 72.4% | viability [5] 79.9% | RAM network inhibition [6] 7.34%

CC(C)c1ccc(OC(=O)NCCO)cc1
inactive: growth inhibition [1] 4.54% | growth inhibition [2] -4.21% | viability increase [3] 0.33% | viability [4] 98.9% | viability [5] 104% | RAM network inhibition [6] 4.79%

Cc1cc(NC(=O)CSc2cn(CCNC(=O)c3ccc(Cl)cc3)c3ccccc23)no1
inactive: growth inhibition [1] -4.83% | growth inhibition [2] -1.28% | viability increase [3] -0.7% | viability [4] 61.5% | viability [5] 57.3% | RAM network inhibition [6] 3.24%

O=C(CSc1nnc(Cn2c(=O)sc3ccccc32)n1-c1ccccc1)N1CCCC1
inactive: growth inhibition [1] -8.58% | growth inhibition [2] -14.4% | viability increase [3] -1.4% | viability [4] 97.1% | viability [5] 97% | RAM network inhibition [6] 2.12%

CCC(C)(C(=O)NC1CCCC1)N(CC1CCCO1)C(=O)CNC(=O)c1ccccc1 (stereo not given)
inactive: growth inhibition [1] -6.16% | growth inhibition [2] -12.3% | viability increase [3] -2.92% | viability [4] 98.2% | viability [5] 93% | RAM network inhibition [6] 1.24%

CCOC(=O)C1CCN(S(=O)(=O)C(F)(F)c2nc3ccccc3s2)CC1
inactive: growth inhibition [1] -10.6% | growth inhibition [2] -6.5% | viability increase [3] -2.27% | viability [4] 82.2% | viability [5] 87.5% | RAM network inhibition [6] 5.28%

CN(C)c1nc2ccc(OCCN3CCCCC3)cc2s1
inactive: growth inhibition [1] -10.8% | growth inhibition [2] 0.795% | viability increase [3] -0.48% | viability [4] 93% | viability [5] 94.3% | RAM network inhibition [6] 4.76%

O=C(NCc1ccccc1Cl)C1CCN(C(=O)c2sccc2-n2cccc2)CC1
inactive: growth inhibition [1] -17.6% | growth inhibition [2] -12% | viability increase [3] -2.65% | viability [4] 99.2% | viability [5] 86.8% | RAM network inhibition [6] 8.69%

CC(Sc1nc(N2CCOCC2)nc(N2CCOCC2)n1)C(=O)Nc1ccccc1 (stereo not given)
inactive: growth inhibition [1] -18.4% | growth inhibition [2] -21.2% | viability increase [3] -1.56% | viability [4] 95.5% | viability [5] 93.2% | RAM network inhibition [6] 5.6%

CCOc1ccc(N(CC(=O)NC(C)CC)S(=O)(=O)c2c(C)noc2C)cc1 (stereo not given)
inactive: growth inhibition [1] -4.58% | growth inhibition [2] -11.1% | viability increase [3] -0.76% | viability [4] 99.3% | viability [5] 93.1% | RAM network inhibition [6] 2.66%

CS(=O)(=O)c1ccc2nc(NC(=O)Cc3ccccc3)sc2c1
inactive: growth inhibition [1] -10.9% | growth inhibition [2] -4.83% | viability increase [3] -4.98% | viability [4] 91.5% | viability [5] 96.3% | RAM network inhibition [6] 3.94%

CC(=O)c1cccc(NC(=O)CCS(=O)(=O)c2cccc3nonc23)c1
inactive: growth inhibition [1] -9.88% | growth inhibition [2] -7.91% | viability increase [3] -3.46% | viability [4] 93.5% | viability [5] 93.2% | RAM network inhibition [6] 3.02%

CCOC(=O)CNc1nc(C(C)(C)C)nc2c1nnn2Cc1ccccc1Cl
inactive: growth inhibition [1] 1.73% | growth inhibition [2] -3.68% | viability increase [3] -1.19% | viability [4] 78% | viability [5] 76.2% | RAM network inhibition [6] 9.74%

CCOc1ccc(C2Oc3nc(SC)nnc3-c3ccccc3N2C(C)=O)cc1OC (stereo not given)
inactive: growth inhibition [1] 6.18% | growth inhibition [2] 4.39% | viability increase [3] -2.28% | viability [4] 109% | viability [5] 99.8% | RAM network inhibition [6] 4.23%

Cn1c(C(C#N)/C(=N\S(=O)(=O)c2cccs2)c2ccccc2)nc2ccccc21 (stereo not given)
inactive: growth inhibition [1] -17.5% | growth inhibition [2] -19.6% | viability increase [3] -1.15% | viability [4] 95.5% | viability [5] 94.7% | RAM network inhibition [6] 6.16%

Cc1cc(N2CCOCC2)c2c(N)c(Br)cc(C)c2n1
inactive: growth inhibition [1] -14% | growth inhibition [2] -15.8% | viability increase [3] -5.84% | viability [4] 80.1% | viability [5] 76.4% | inhibition [7] 1.16% | RAM network inhibition [6] 3.17%

CCOC(=O)c1c(C)oc2ccc(OC(=O)N3CCOCC3)cc12
inactive: growth inhibition [1] -16.1% | growth inhibition [2] 0.815% | viability increase [3] -1.36% | viability [4] 93.8% | viability [5] 89.6% | inhibition [7] 0.115% | RAM network inhibition [6] 0.98%

C=CCn1c(=O)c2c(nc3n2CC(C)CN3c2cccc(OC)c2)n(C)c1=O (stereo not given)
inactive: growth inhibition [1] -16.1% | growth inhibition [2] -8.79% | viability increase [3] -3.27% | viability [4] 97.7% | viability [5] 98.8% | inhibition [7] 1.56% | RAM network inhibition [6] 5.52%

COc1cc(C(=O)NCCc2cn3ccc(C)cc3n2)cc(OC)c1OC
inactive: growth inhibition [1] -4.97% | growth inhibition [2] 4.06% | viability increase [3] -4.28% | viability [4] 96.5% | viability [5] 95.9% | RAM network inhibition [6] 2.94%

COCCN1C(=O)c2oc3ccccc3c(=O)c2C1c1ccc(OC)c(OC)c1 (stereo not given)
inactive: growth inhibition [1] -24% | growth inhibition [2] -16.9% | viability increase [3] -1.75% | viability [4] 107% | viability [5] 95.1% | inhibition [7] 0.865% | RAM network inhibition [6] 4.46%

CCC(=O)Nc1sc2c(c1C(N)=O)CCN(C(C)=O)C2
inactive: growth inhibition [1] -12.9% | growth inhibition [2] -19.6% | viability increase [3] -0.72% | viability [4] 103% | viability [5] 105% | inhibition [7] 1.94% | RAM network inhibition [6] 3.29%

Cn1c(Cn2c(=O)sc3ccccc32)nnc1SCC(=O)Nc1ccc(F)cc1
inactive: growth inhibition [1] -6.3% | growth inhibition [2] -13.1% | viability increase [3] -0.7% | viability [4] 105% | viability [5] 97.8% | RAM network inhibition [6] 5.95%

Cc1nnc(Sc2nc3c(c(=O)[nH]c(=O)n3C)n2Cc2ccccc2Cl)s1
inactive: growth inhibition [1] -9.12% | growth inhibition [2] -9.02% | viability increase [3] -2.89% | viability [4] 96.8% | viability [5] 90.5% | inhibition [7] 1.07% | RAM network inhibition [6] 2.84%

COc1ccccc1CCNC(=O)CSc1nc(-c2ccco2)cc(C(F)(F)F)n1
inactive: growth inhibition [1] -13.3% | growth inhibition [2] -5.15% | viability increase [3] -1.65% | viability [4] 102% | viability [5] 93.7% | RAM network inhibition [6] 6.42%

O=C(Cn1c(=O)oc2cc(S(=O)(=O)N3CCCCCC3)ccc21)NC1CCCCC1
inactive: growth inhibition [1] -4.92% | growth inhibition [2] -8.79% | viability increase [3] -4.28% | viability [4] 101% | viability [5] 93.8% | RAM network inhibition [6] 3.25%

Source: PubChem BioAssay
